Assay results as given in the EternaBench riboswitch data.

Tested on: MS2 coat protein
Assay: apparent Kd, MS2 coat protein; higher = weaker binding; RNA-MaP array; theophylline 2 mM where present
Summary of the method: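 On Illumina sequencing-chip clusters, designs were transcribed by stalled E. coli RNA polymerase and titrated with SNAP-549-labelled MS2 coat protein (0.7 or 1.5 nM, doubling to 3 µM), without and then with constant ligand, in 100 mM Tris-HCl pH 7.5, 80 mM KCl, 4 mM MgCl2, BSA, DTT, yeast tRNA and Tween-20. Apparent Kd is the median of filtered per-cluster curve fits to green signal normalised to red-channel RNA signal and control-cluster median Fmax.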

[1] = designed as: ON switch for theophylline, no ligand
[2] = ligand present: theophylline, designed as: ON switch for theophylline
[3] = designed as: OFF switch for theophylline, no ligand
[4] = ligand present: theophylline, designed as: OFF switch for theophylline

Sequence	apparent Kd [1] [nM]	apparent Kd [2] [nM]	apparent Kd [3] [nM]	apparent Kd [4] [nM]
AAUAACAUGAGGAUCACCCAUGUAAAAGAUACCAGAUGCAUGAUGAUCCCUUGGCAGCUUAAACGCGAUUGAUUACAAUCGCGAA	34.4	91.8	–	–
ACCUACACGGAGACGUGUAGGAGUAAUGAUACCAGCAUGGAGACAUGCCCUUGGCAGCGUUACAUGAGGAUCACCCAUGUGGUGC	–	–	21.1	483
CCAUAAGUAACUGAUACCAGUGUACUGACAUGAGGAUCACCCAUGUUGGGUUUUGUUGUACACCCUUGGCAGCAGAAUCUUGUGG	–	–	63	90.3
UCGUGUAUUUCGGAUACCAGUGAAAUCGAUACAUGAGGAUCACCCAUGUGAGAGGAUGUACACCCUUGGCAGCUGUCUGUAUCUG	16.3	15.2	–	–
GAUGAUAUUGCAGAUACCAGACACAUGAGGAUCACCCAUGUCGCUGGGUUACUGGGUCGUGUCCCUUGGCAGCUGCGAUAUCAUC	–	–	44	339
AUUAUCAUGGUCAUAUAUAUUUCGUCAGAUACCAGACUAGAUAUAGUCCCUUGGCAGCUGUUACAUGAGGAUCACCCAUGUUAUU	–	–	121	44.5
UCAUUUGAGUGAGAUGUAAGGUAUCAUGAUACCAGUAGAUAAUUAUACCCUUGGCAGCAUAACAUGAGGAUCACCCAUGUACAUG	–	–	22.8	24.2
AUAACAUGAGGAUCACCCAUGUAAGGUGAUACCAGACGAAGUAAAGUCCCUUGGCAGCACAAGCAUAGUUGCGAAUAUUGAUAGA	469	63.1	–	–
CAUAUUGUAACUGAUACCAGUGUACUGACAUGAGGAUCACCCAUGUUGGGUUUUGUUGUACACCCUUGGCAGCAGAAUCAAUAUG	–	–	68.7	89.2
AGAUCUUUCGAAAGAAGGAUCUUGGCUGAUACCAGAGACGAAAGUCUCCCUUGGCAGCAGUGCCAACAUGAGGAUCACCCAUGUA	45.8	24.1	–	–
AUUUAUUGUCGUGAUACCAGACAUACAUGAGGAUCACCCAUGUUAAGUAACUUUUUUCAGGUCCCUUGGCAGCACUUUUUAAUUA	17.3	13.9	–	–
AGCGUAUAGACGGAUACCAGCGCCAAUUAACAUGAGGAUCACCCAUGUAGUGUGGGUGGACGCCCUUGGCAGCCGAGUAUAGGUA	–	–	97.8	284
UGACAUUGCUCAGAUACCAGACAUGAGGAUCACCCAUGUACCAAGGUAACCGAAAGGCAUGUCCCUUGGCAGCUGAGCAAUGUCU	–	–	11.1	225
AUAACAUGAGGAUCACCCAUGUAAGGUGAUACCAGACGAAGUAAAGUCCCUUGGCAGCACAAGUAAAGUUACGAAUAUUGAUAGA	430	47.3	–	–
ACUCGGUAUGUCUAAUACCGAGAGUAUGAUACCAGUAUGGUGACAUACCCUUGGCAGCAUGGGACAUGAGGAUCACCCAUGUGUU	538	505	–	–
GCACUACAUGAGGAUCACCCAUGUGCAGAUACCAGAGGUGUAUGCCUCCCUUGGCAGCUGAGUAGCUCUGGAGGCCUAUUGGUUU	15	19.1	–	–
GCACCAGGUACGGAUACCAGACGUUGCCAAACAGGGUGACAUGAGGAUCACCCAUGUACUGUCCCUUGGCAGCCGUACCUGGUGC	–	–	22.3	653
GGUGAUCCGUAUCACCGGAUCACCGGUGAUACCAGCAUCGAAAGAUGCCCUUGGCAGCACCAACAUGAGGAUCACCCAUGUAAUA	165	26.4	–	–
UGGUUUGUGAUGGAUACCAGCAGAGAAAACGUUUAUCCUAACAUGAGGAUCACCCAUGUAUGCCCUUGGCAGCUGUUGUGGGCUA	–	–	32	34.9
UGUAUGUGAUUUGAUACCAGACCAGCUGGUGGUACAUGAGGAUCACCCAUGUAGGUUUGGGUCCCUUGGCAGCAAAUCGCAUACU	47.9	30	–	–
AGCUCAGAGAGUGAUACCAGACUACAUGAGGAUCACCCAUGUUACUUUUAAAUAUCAUGAGUCCCUUGGCAGCACAAGAAGAGCA	–	–	81	168
GAUGAACUAUUUGAUACCAGACUACAUGAGGAUCACCCAUGUGAGUUUAUACUUCUGUCAGUCCCUUGGCAGCAAAUAGUUUAUC	–	–	19.2	123
UAAAUAAUCUGGGUGUAGGUAAUAACAGAUACCAGCCAGAUAACUGGCCCUUGGCAGCUGAUAACAUGAGGAUCACCCAUGUAAA	80.5	224	–	–
AAACGUUGCUGCGAUACCAGACAUGAGGAUCACCCAUGUACCAAGGUAAGAAAAUAACAUGUCCCUUGGCAGCGCAGCAACGAAA	–	–	15.4	412
UGCAUCAUAAUCAUGUAGGUGCUAGGUGAUACCAGCAUCGAAAGAUGCCCUUGGCAGCACCAACAUGAGGAUCACCCAUGUAAUA	216	97.1	–	–
UGUAACAUGAGGAUCACCCAUGUGAGUGAUACCAGAUUAGUAGUAGUCCCUUGGCAGCAUAUUGGGCGAGUGUAUAGUCUAUGCG	165	221	–	–
ACAUGAGGAUCACCCAUGUUCCUCAUUGAUACCAGUGAAUUUAGACGCCCUUGGCAGCGAGUUUUUUUAUAAGAAGUUUUUUUUU	–	–	660	1310

Sequence	apparent Kd [1] [nM]	apparent Kd [2] [nM]	apparent Kd [3] [nM]	apparent Kd [4] [nM]
CUCCGAGGCUAUACUAUACGCCUUUGUGAUACCAGAAUAAAUAUAUUCCCUUGGCAGCAUCACAUGAGGAUCACCCAUGUGCCAU	11.7	18	–	–
ACUAGCGCACAUGAUACCAGCGACAUGAGGAUCACCCAUGUACGGCGUGUAUCGAAAGGUUGCCCUUGGCAGCAUGAUAGCGCUG	–	–	13.9	255
GAUGAUAUUGCAGAUACCAGACACAUGAGGAUCACCCAUGUCGCUGGGUUACUGGAUCGUGUCCCUUGGCAGCUGCGAUAUCAUC	–	–	286	69.4
ACUCGGUGUUUGUUGCUCCGAGUGUAUGAUACCAGUUAGUUUUAUGGCCCUUGGCAGCAUAGGACAUGAGGAUCACCCAUGUGUU	32.6	45.7	–	–
UGACAUUGCUGCGAUACCAGACAUGAGGAUCACCCAUGUACCAAGGUAAAGAAAUAACGUGUCCCUUGGCAGCGCAGCAAUGUCU	–	–	9.91	91.1
CAUAAUUUAUCCUAUAAAACUAUUAGUGAUACCAGCACCUCAUGAUGCCCUUGGCAGCACUUACAUGAGGAUCACCCAUGUUUUA	172	214	–	–
UGAUCCUACAGAGAUACCAGUGCCACUGAGUGACCAGACACAUGAGGAUCACCCAUGUAACACCCUUGGCAGCUCAACUAGAGGG	20.4	69.7	–	–
UAAAAUAAAAGGGUGAAGGUAUAAACAGAUACCAGCCAGAUAACUGGCCCUUGGCAGCUGAAUGACAUGAGGAUCACCCAUGUCU	12	33.3	–	–
UCUUACUAUAGUGAUACCAGACGUACAUGAGGAUCACCCAUGUUACAUUCUUGGUUAAAAGUCCCUUGGCAGCACGAUUUGUUCG	–	–	9.28	9.5
UUAUUUAUAAUGGAUACCAGUCGUAUGGCCCGGAAUCCUGACAUGAGGAUCACCCAUGUCGACCCUUGGCAGCUGUUAUGGGUUU	–	–	14.5	24.6
AUCCUCUAGAAUGAUACCAGACCAAACAUGAGGAUCACCCAUGUAUCAGGCAAUUGUUACGUCCCUUGGCAGCAUGUAUGCCGAC	27.7	28.1	–	–
UCUUUCUAUGUAGAUACCAGCAUGUUAUCUUUCUUUUGACAUGAGGAUCACCCAUGUAAAUGCCCUUGGCAGCUACAUUUUCUUU	21.4	15.4	–	–
UUUACAUGAGGAUCACCCAUGUGCCAUGAUACCAGACAUGAAAAUGUCCCUUGGCAGCAUGAGUGAUGCAUCCGAAAGGAUGUUU	81.6	611	–	–
CCUCAUGUGUAUCACCACAUGAGUGGUGAUACCAGCAUCGAAAGAUGCCCUUGGCAGCACCAACAUGAGGAUCACCCAUGUAAUA	352	101	–	–
GAGCUGAUGUAGAAAUUUUAUUUAUGAGAUACCAGUACAGAAAUGUACCCUUGGCAGCUCAUUUUUACAUGAGGAUCACCCAUGU	–	–	12.5	13.8
AGACAUGAGGAUCACCCAUGUAGCAUGGAUACCAGAUCCAGAUUUAUCCCUUGGCAGCUGUGGUAAAGUGAUGGAUUGCUCCUAG	–	–	44.3	55.5
UGUAACAUGAGGAUCACCCAUGUGAGUGAUACCAGAUAAGUAGUAGUCCCUUGGCAGCAUAUUGGGCGAGUGUAUAGUCUAUACG	157	179	–	–
AGGAAACAACAUGAGGAUCACCCAUGUGAUACCAGUAUCAAAAGAUACCCUUGGCAGCACACAUGACAUGAGGAUCACCCAUGUA	41.4	84.4	–	–
AGCAUGUUAUCAGAUACCAGACAUCUUUUAAAACAUAUUACAUGAGGAUCACCCAUGUUGGUCCCUUGGCAGCUGAAAUAUUUCA	272	39.8	–	–
UUCUGGACCCGUGAUACCAGAGACAUGAGGAUCACCCAUGUACAUGAGGAUCACCCAUGUCUCCCUUGGCAGCACUGCAGGGAGC	–	–	115	875
AUCUCAUAGAGUGAUACCAGACUACAUGAGGAUCACCCAUGUUAGAUUUAAAUAUCAUUUGUCCCUUGGCAGCACAUUAAGUACA	12.9	11.5	–	–
AUAAGUAAUGUUUCGUGUUUUAUUACAGAUACCAGACUAUACGUUGUCCCUUGGCAGCUGGAUUACAUGAGGAUCACCCAUGUUG	–	–	19.5	35.1
AACAUGAGGAUCACCCAUGUGUCCCUUGAUACCAGUCCCAUGUGAGACCCUUGGCAGCAAACAUGAGGAUCACCCAUGUCCCAUG	102	142	–	–
UUUGCACAUGAGGAUCACCCAUGUACAGAUACCAGCCUCAUCUACGGCCCUUGGCAGCUGAGAUAAUGGUGACGUGAUGGGCUUU	–	–	14	26.3
AAGACAUGAGGAUCACCCAUGUGGAGGGAUACCAGCCUGUGUGUGGGCCCUUGGCAGCUUAAAUUUAAUUUAAUUAAAUAAAUUU	34.7	36.1	–	–
AAGCUGACAAGAAGGUGUUCCUAAGCUGAUACCAGCCUGGAAACAGGCCCUUGGCAGCAGCACAUGAGGAUCACCCAUGUAAUAA	–	–	118	79.2
